Active and inactive are the calls of the source. The calls are words filed in the database; no cut-off is given here. Residues, ends and D or L forms follow the SMILES beside them.
Tests used:
[1] = system: J774.A1; assay: Antiinflammatory activity in mouse J774A1 cells assessed as inhibition of LPS-stimulated TNFalpha stimulation after 4 hrs by ELISA; format: functional, cell-based
Outline: (§1)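 Murine macrophage J774A.1 cells in RPMI1640 with 10% heat-inactivated FBS, glutamine, pyruvate, nonessential amino acids, HEPES and 2-mercaptoethanol. Peptides, dissolved in DMSO, added for 1 h at 37 °C before LPS (0.1 µg/mL) for a further 4 or 6 h. IL-6 or TNF-α in supernatant measured by sandwich ELISA: biotinylated detection antibody, avidin-HRP, ABTS substrate, OD 405 nm.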

[2] = system: J774.A1; assay: Antiinflammatory activity in mouse J774A1 cells assessed as inhibition of LPS-stimulated IL6 stimulation after 4 hrs by ELISA; format: functional; outline: as §1

SMILES	Activity [1]	Activity [2]	Activity ([2]; record 2) [%]
CC[C@@H](C)[C@@H]1NC(=O)[C@@H]2CCCN2C(=O)[C@H](CC(C)C)NC(=O)[C@H](C)NC(=O)CNC(=O)[C@H]([C@@H](C)O)NC(=O)[C@H](CCC(N)=O)NC(=O)[C@@H]2CCCN2C1=O	Active	Active	
CC(C)C[C@@H]1NC(=O)[C@H](C(C)C)NC(=O)CNC(=O)[C@H](C)NC(=O)[C@@H]2CCCN2C(=O)[C@H](Cc2ccc(O)cc2)NC(=O)[C@H](Cc2ccc(O)cc2)NC(=O)[C@H](CO)NC1=O (cyclo(AGVLSYYP))	Active	Active	
CC[C@H](C)[C@@H]1NC(=O)[C@@H]2CCCN2C(=O)[C@H](CC(C)C)NC(=O)[C@H](CCSC)NC(=O)[C@H](C)NC(=O)[C@H]([C@@H](C)O)NC(=O)[C@H](CCC(N)=O)NC(=O)[C@@H]2CCCN2C1=O (cyclo(AMLPIPQT))	Active	Active	
CC(C)C[C@@H]1NC(=O)[C@H](C(C)C)NC(=O)[C@H](C)NC(=O)CNC(=O)[C@@H]2CCCN2C(=O)[C@H](Cc2ccc(O)cc2)NC(=O)[C@H](Cc2ccc(O)cc2)NC(=O)[C@H](CO)NC1=O (cyclo(AVLSYYPG))		Active	
COc1ccc(C[C@@H]2NC(=O)[C@H](Cc3ccc(O)cc3)NC(=O)[C@H](CO)NC(=O)[C@H](CC(C)C)NC(=O)[C@H](C(C)C)NC(=O)CNC(=O)CNC(=O)[C@@H]3CCCN3C2=O)cc1 (cyclo(GGVLSYY(Me)P))	inactive	Active	25

Source: ChEMBL document CHEMBL1255555, “Parallel synthesis and anti-inflammatory activity of cyclic peptides cyclosquamosin D and Met-cherimolacyclopeptide B and their analogs” (2010)
